Assay outcomes from PubChem.
Yeast growth inh: chemicals that inhibit yeast BB579 growth in restrictive medium (lifespan-shortening candidates); S. cerevisiae BB579 growth, OD615, 48 h; inhibition, % at 10 µM; hit rate 0.51% among 140,000; AID 804;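 active means inhibition above a set limit, 3 SD over the mean compound inhibition, cut at about 44% in these data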
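test system = yeast BB579 (DeaD) | buffer or medium = restrictive CSMM-D medium | doses = single compound dose of 10 µM, 0.25% DMSO final | times = 4 h preincubation and 48 h exposure at 30 °C | technique = culture absorbance at 615 nm | benchmarks = amphotericin B 10 µg/mL, positive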
Yeast lifespan up: yeast lifespan extension; hit rate 0.68% among 130,000; S. cerevisiae growth with nicotinamide, OD615; deaD strain in restrictive glucose medium; inhibition of the nicotinamide effect, % at 10 µM;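 active means inhibition above a set limit, placed 3 SD over the median of all compounds, cut at about 26% in these data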;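 further: 0% = nicotinamide-treated wells and 100% = cells grown without nicotinamide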
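Test system – modified budding yeast, DeaD strain · Compound – single dose 10 µM compound, 0.25% DMSO · Times – culture preincubation 4 h, compound exposure 48 h, both 30 °C · Detection – optical density (absorbance) at 615 nm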
RAM network inh: yeast RAM network inhibition. inhibition, % at 50 µM. hit rate 1.8% among 190,000. S. cerevisiae dse1pr::URA3 reporter, 5-FOA growth OD615, 2 d; analog-sensitive cbk1-as2 kinase mutant strain;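 active means inhibition above a set limit, 3 SD over mean compound inhibition, cut at about 8.4% in these data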;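 further: 0% = DMSO-only wells with no growth and 100% = 10 µM 1-NA-PP1 full growth; inhibition rescues growth on 5-FOA so higher OD means more RAM inhibition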
SDO1 yeast rescue: sdo1-depleted yeast growth rescue; S. cerevisiae sdo1-depleted JHY4D growth rescue, OD600 30 h; hits give high values; pdr5 snq2 efflux-pump mutant strain; hit rate 0.21% among 140,000; z-score at 10 µM;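 active means z-score above 3 at both the 24 hr and the 30 hr optical density reads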;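 further: z-score against mean and SD of all compound wells on the same plate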
Starred values were filed as active, the others as inactive; nt = not tested or not shown. Rows were chosen to be rich in hits. Some 2.7% of all compounds tested hit in one or more screens of this group.

SMILES | Yeast growth inh | Yeast lifespan up | RAM network inh | SDO1 yeast rescue
N#Cc1nc(COc2ccc(Cl)cc2)oc1NCc1ccc2c(c1)OCO2 | -44.9 | -14.8 | 7.0 | -0.55
O=c1cc(CSc2nnc(-c3cccs3)n2Cc2ccccc2)nc2sc3ccccc3n12 | -48.9 | -4.0 | 8.6* | -0.22
CCOC(=O)CC1=NN(c2ccccc2)C(=O)/C1=C\c1ccc(OC)cc1OC | -26.6 | 51.2* | 6.3 | -0.51
O=C1c2ccccc2C(=O)C1c1ccc2ccccc2n1 | 53.8* | -8.2 | 2.2 | -0.8
CCc1cc2c(=O)c(-c3nc4ccccc4[nH]3)coc2cc1OC(=O)N1CCOCC1 | -22.9 | 18.2 | 10.8* | -1.6
O=C(c1ccccc1)N1CC(COc2ccccc2)OC(c2ccco2)O1 (stereo not given) | -15.7 | 26.7* | -0.2 | -1.37
C=CCn1c(SCc2csc(C)n2)nc2sc3c(c2c1=O)CCCC3 | -67.5 | -11.9 | 9.3* | -1.41
O=C(/C=C/c1cccc(F)c1)N1CCN(c2ncccn2)CC1 | nt | nt | -0.4 | nt
N=C(N=C(N)N)N1CCc2ccccc21 | nt | nt | 3.5 | nt
C/C(=N\Nc1ccc([N+](=O)[O-])cc1[N+](=O)[O-])C(C)C(C)C (stereo not given) | nt | nt | 9.6* | nt
Cc1nn(-c2ccccc2)c2c1C(c1ccc(O)c(O)c1)N1C(=N2)C(Nc2ccccc2)=Nc2ccccc21 (stereo not given) | -38.9 | -5.8 | 0.0 | -1.38
Nn1cc(-c2ccccc2)nc1SCC(=O)N1CCN(S(=O)(=O)c2ccc(Cl)cc2)CC1 | -10.9 | 0.2 | 9.8* | 0.52
Cc1cc(C)nc(SCCn2c(N3CCOCC3)nc3c2c(=O)[nH]c(=O)n3C)n1 | nt | nt | -0.5 | nt
Cc1ccccc1C(C(=O)NC1CCCCC1)N(C(=O)c1ccccn1)c1cccnc1 (stereo not given) | nt | nt | 2.8 | nt
CCNC(=O)NC(=O)C(C)On1nnc2ccc(S(=O)(=O)N(CC)CC)cc21 (stereo not given) | -37.5 | 28.1* | 5.5 | 1.36
Cc1cc2n(n1)C(c1sccc1C)Nc1ccccc1-2 (stereo not given) | -39.6 | -14.9 | 3.7 | -0.05
COc1ccc(CNC(=O)C(c2cccs2)N(Cc2ccco2)C(=O)Cc2cccs2)cc1 (stereo not given) | -47.2 | nt | 10.6* | -1.24
O=C(NCCC1=CCCCC1)Nc1ccc2nsnc2c1 | nt | nt | 4.8 | nt
Cn1c(SCC(=O)Nc2ccccc2)nc(O)cc1=O | 61.6* | -4.7 | 1.2 | -0.1
O=C(O)CCCCCN1C(=O)/C(=C\c2ccncc2)SC1=S | -15.5 | 52.2* | 1.6 | 0.91
O=C(/C(=C/O)N=Nc1ccccc1)c1ccncc1 | 88.1* | -10.5 | nt | -0.25
CCCCCC(=O)Nc1ccc(N2CCN(CC)CC2)c(Cl)c1 | -23.2 | -10.2 | 0.0 | 1.26
CN(c1ccc(O)cc1)c1nc(-c2ccccc2)cs1 | 81.5* | -12.0 | -0.1 | -1.22
O=C(NN1C(=O)/C(=C/C=C/c2ccccc2)SC1=S)c1ccncc1 | nt | nt | 9.3* | nt
COc1ccc2c(=O)c3c(=O)n(Cc4ccco4)c(C(C)C)nc3oc2c1 | -21.5 | nt | 1.9 | -0.09
SMILES | Yeast growth inh | Yeast lifespan up | RAM network inh | SDO1 yeast rescue
Cc1ccc(S(=O)(=O)N(C)CC(=O)OCC(=O)N2CCN(c3ccccc3)CC2)cc1 | -19.6 | 1.3 | 8.7* | 0.24
Cc1cc(C)nc(SCC(=O)c2cc3ccccc3oc2=O)n1 | -8.3 | 26.1 | 0.2 | 1.44
CCc1nn(CC(=O)Nc2ccc(Br)c(C)c2)c(=N)s1 | nt | nt | 1.0 | nt
CC(C)=CCN1CCN(Cc2cn[nH]c2C2CCCCC2)CC1CCO (stereo not given) | nt | nt | -1.3 | nt
COC(=O)C1=C(C)N(C)C(=S)NC1c1ccc(OC)cc1OC (stereo not given) | nt | nt | 1.6 | nt
CCn1c(=O)c2cc(C(=O)NCc3cccs3)sc2c2ccccc21 | nt | nt | 9.9* | nt
O=C(OC1CCCCC1)c1ccc2c(c1)C1C=CCC1C(C(=O)O)N2 (stereo not given) | -11.3 | -0.8 | 11.4* | -0.75
O=C(Nc1cccc(S(=O)(=O)Nc2ccccc2Cl)c1)c1ccc(Cl)nc1 | -2.5 | 3.7 | 4.1 | 0.32
COc1ccc(C(NC(=O)C2CCCCC2)c2c(O)ccc3ccccc23)cc1 (stereo not given) | -15.1 | 7.9 | 4.8 | 0.12
Cc1ccc(OC(=O)c2sc3ncn(C)c(=O)c3c2C)cc1 | nt | nt | 3.8 | nt
C=CCOc1c(Br)cc(CNc2ccc(NC(=O)CCC)cc2)cc1OCC | -34.0 | -15.0 | 3.2 | -0.59
CSc1ccccc1NC(=O)CN(C)CC(=O)Nc1c(F)cccc1F | -37.9 | 3.5 | 1.1 | 0.89
OCCN1CCN(CC(O)C(F)(F)F)CC1 (stereo not given) | nt | nt | 0.9 | nt
Cc1cc(-c2nnc(CCC(=O)N(C)Cc3cccc4ccccc34)o2)no1 | nt | nt | -1.0 | nt
O=C(Nc1cccc(Cl)c1)c1cc(S(=O)(=O)NCCc2ccc(Cl)cc2)ccc1F | -26.1 | 0.1 | 10.4* | -2.15
Cc1c(Cl)c([N+](=O)[O-])nn1CC(=O)Nc1ccc2c(c1)OCO2 | -27.3 | -0.8 | 2.8 | 0.42
COc1ccc(S(=O)(=O)N2CCOCC2)cc1NC(=O)c1cccc2c(=O)c(C)c(-c3ccccc3)oc12 | -33.9 | 4.9 | 6.1 | 0.22
CCOc1ccc(S(=O)(=O)N2CCCCC2)c2ccccc12 | -32.6 | -14.1 | 9.4* | -0.97
COCCNC(=O)C(=O)NCCN1CCNCC1 | nt | nt | -0.1 | nt
Cc1cc(C)c(S(=O)(=O)Nc2ccccc2C(=O)OCC(=O)NCc2ccccc2)c(C)c1 | nt | nt | 8.7* | nt
Cc1ccc2nc(-c3ccc(NC(=O)CSc4ccccc4)cc3)[nH]c2c1 | -22.4 | 75.9* | 3.0 | -1.28
CCc1nc2cc(C)nn2c2nc3ccccc3n12 | 10.4 | -20.6 | 1.4 | 0.86
CCCc1c(O)nc(SCC(=O)O)[nH]c1=O | nt | nt | 2.8 | nt
Cc1ccc(S(=O)(=O)N2CCC(=O)N(C(COCc3ccc(C(F)(F)F)cc3)Cc3ccccc3)CC2)cc1 (stereo not given) | -31.9 | 2.4 | 10.0* | 0.08
O=C(CC1C(=O)NCCN1Cc1ccccc1C(F)(F)F)NCCn1cccn1 (stereo not given) | nt | nt | 2.5 | nt
SMILES | Yeast growth inh | Yeast lifespan up | RAM network inh | SDO1 yeast rescue
Cc1ccc2cc(/C=N/NC(=O)c3ccccc3[N+](=O)[O-])c(Cl)nc2c1 | nt | nt | 4.1 | nt
COc1ccc(CN2C(=O)/C(=C/c3ccncc3)SC2=S)cc1 | -32.6 | 48.1* | -1.7 | -1.39
CS(=O)(=O)N(CC(O)CON=C1c2ccccc2-c2ccccc21)c1ccc(F)cc1 (stereo not given) | -74.5 | -11.2 | 2.8 | -0.93
O=C(/C=C/c1ccccc1)NC(NC(=S)Nc1cccc(Cl)c1)C(Cl)(Cl)Cl (stereo not given) | -26.0 | 0.0 | 8.9* | 0.54
COCCNC(=O)C(=O)N/N=C(\C)CC(=O)Nc1cccnc1 | nt | nt | 1.2 | nt
Oc1ccccc1-c1csc(-c2ccccc2)n1 | nt | nt | 1.9 | nt
CCOC(=O)CN1C(=O)N[C@H](c2ccc(Br)cc2)C(C(C)=O)=C1C | -45.4 | 45.9* | -0.7 | 0.42
O=C(CSc1nnc2ccccn12)Nc1ccc(S(=O)(=O)N2CCOCC2)cc1 | nt | nt | 1.6 | nt
CC1CCN(c2nc3ccc(C(=O)O)cc3s2)CC1 | -4.8 | -8.4 | 1.6 | -0.37
